Measurements: ChEMBL document CHEMBL5329174, “Discovery of benzoxazole-thiazolidinone hybrids as promising antibacterial agents against Staphylococcus aureus and Enterococcus species” (RSC Med Chem, 2023)
≈ marks a conversion by molar mass, not a printed value.

What was measured:
[1] = system: Staphylococcus aureus; assay: Antibacterial activity against vancomycin-resistant Staphylococcus aureus VRS 4 assessed as reduction in bacterial growth; format: functional
Outline: (§1)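 CLSI broth microdilution in cation-supplemented Mueller–Hinton broth II. Starter cultures were grown overnight at 37 °C with shaking from a single MHA colony, then diluted by OD600 to ~10^6 CFU/mL. Compounds came from 10 mg/mL DMSO stocks and were tested two-fold from 64 to 0.5 mg/L. Plates were incubated 37 °C for 18–24 h. MIC was taken as the lowest concentration with no visible growth. Three independent runs, each in duplicate.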

[2] = system: Enterococcus faecium; assay: Antibacterial activity against vancomycin-resistant Enterococcus faecium NR 31909 assessed as inhibition of bacterial growth
[3] = system: Acinetobacter baumannii; assay: Antibacterial activity against Acinetobacter baumannii BAA-1605 assessed as reduction in bacterial growth; format: functional
Outline: (§2)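 CLSI broth microdilution in cation-supplemented Mueller–Hinton broth II; overnight starter cultures (37 °C, shaking, 18–24 h) adjusted by OD600 to ~10^6 CFU/mL. Compounds dosed from DMSO stocks (10 mg/mL stock) as two-fold dilutions, 64–0.5 mg/L. Plates held 37 °C, 18–24 h. MIC = lowest concentration without visible growth. Three independent runs, each in duplicate.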

[4] = system: Enterococcus faecalis; assay: Antibacterial activity against vancomycin-susceptible Enterococcus faecalis NR 31887 assessed as inhibition of bacterial growth incubated for 18 to 24 hrs by broth microdilution assay; format: functional; conditions: time 18-24 hrs; outline: as §2
[5] = system: Staphylococcus aureus; assay: Antibacterial activity against methicilin-resistant Staphylococcus aureus NRS 194 assessed as reduction in bacterial growth; format: functional; outline: as §1
[6] = system: Staphylococcus aureus; assay: Antibacterial activity against methicilin-resistant Staphylococcus aureus NRS 198 assessed as reduction in bacterial growth; format: functional; outline: as §1
[7] = Cytotoxicity against african green monkey Vero cells assessed as reduction in cell viability incubated for 72 hrs by MTT assay; format: toxicity, cell-based; conditions: chlorocebus sabaeus
Outline: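 Vero (ATCC CCL-81) cells seeded at ~10^3 per well, 37 °C, 5% CO2. After 24 h, compound added at 100–12.5 μg/mL for 72 h. MTT then given for 4 h at 37 °C, formazan dissolved in DMSO, absorbance read at 540 nm. CC50 taken as the concentration giving 50% viability loss; doxorubicin as positive control; triplicate.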

[8] = system: Enterococcus faecalis; assay: Antibacterial activity against vancomycin-susceptible Enterococcus faecalis NR 31888 assessed as inhibition of bacterial growth incubated for 18 to 24 hrs by broth microdilution assay; format: functional; conditions: time 18-24 hrs; outline: as §2
[9] = system: Staphylococcus aureus; assay: Antibacterial activity against methicilin-resistant Staphylococcus aureus NRS 191 assessed as reduction in bacterial growth; format: functional; outline: as §1
[10] = Selectivity index, ratio of CC50 for cytotoxicity against african green monkey Vero cells assessed as reduction in cell viability to MIC for antibacterial activity against Staphylococcus aureus ATCC 29213 assessed as reduction in bacterial growth; format: toxicity, cell-based; conditions: read-out: Selectivity Index
[11] = system: Staphylococcus aureus; assay: Antibacterial activity against methicilin-resistant Staphylococcus aureus NRS 129 assessed as reduction in bacterial growth; format: functional; outline: as §1
[12] = system: Staphylococcus aureus; assay: Antibacterial activity against methicilin-resistant Staphylococcus aureus NRS 119 assessed as reduction in bacterial growth; format: functional; outline: as §1
[13] = system: Enterococcus faecalis; assay: Antibacterial activity against vancomycin-susceptible Enterococcus faecalis NR 31885 assessed as inhibition of bacterial growth incubated for 18 to 24 hrs by broth microdilution assay; format: functional; conditions: time 18-24 hrs; outline: as §2
[14] = system: Enterococcus faecium; assay: Antibacterial activity against vancomycin-resistant Enterococcus faecium NR 31903 assessed as inhibition of bacterial growth
[15] = system: Escherichia coli; assay: Antibacterial activity against Escherichia coli ATCC 25922 assessed as reduction in bacterial growth; format: functional; outline: as §2
[16] = system: Staphylococcus aureus; assay: Antibacterial activity against methicilin-resistant Staphylococcus aureus NRS 193 assessed as reduction in bacterial growth; format: functional; outline: as §1
[17] = system: Klebsiella pneumoniae; assay: Antibacterial activity against Klebsiella pneumoniae BAA-1705 assessed as reduction in bacterial growth; format: functional; outline: as §2
[18] = system: Staphylococcus aureus; assay: Antibacterial activity against methicilin-resistant Staphylococcus aureus NRS 186 assessed as reduction in bacterial growth; format: functional; outline: as §1
[19] = system: Enterococcus faecalis; assay: Antibacterial activity against vancomycin-susceptible Enterococcus faecalis NR 31886 assessed as inhibition of bacterial growth incubated for 18 to 24 hrs by broth microdilution assay; format: functional; conditions: time 18-24 hrs; outline: as §2
[20] = system: Staphylococcus aureus; assay: Antibacterial activity against Staphylococcus aureus ATCC 29213 assessed as reduction in bacterial growth; format: functional; outline: as §2
[21] = system: Enterococcus faecalis; assay: Antibacterial activity against vancomycin-susceptible Enterococcus faecalis NR 31884 assessed as inhibition of bacterial growth incubated for 18 to 24 hrs by broth microdilution assay; format: functional; conditions: time 18-24 hrs; outline: as §2
[22] = system: Staphylococcus aureus; assay: Antibacterial activity against vancomycin-resistant Staphylococcus aureus VRS 12 assessed as reduction in bacterial growth; format: functional; outline: as §1
[23] = system: Pseudomonas aeruginosa; assay: Antibacterial activity against Pseudomonas aeruginosa ATCC 27853 assessed as reduction in bacterial growth; format: functional; outline: as §2
[24] = system: Staphylococcus aureus; assay: Antibacterial activity against methicilin-resistant Staphylococcus aureus NRS 192 assessed as reduction in bacterial growth; format: functional; outline: as §1
[25] = system: Staphylococcus aureus; assay: Antibacterial activity against methicilin-resistant Staphylococcus aureus NRS 100 assessed as reduction in bacterial growth; format: functional; outline: as §1
[26] = system: Staphylococcus aureus; assay: Antibacterial activity against vancomycin-resistant Staphylococcus aureus VRS 1 assessed as reduction in bacterial growth; format: functional; outline: as §1
[27] = system: Enterococcus faecium; assay: Antibacterial activity against vancomycin-resistant Enterococcus faecium NR 31912 assessed as inhibition of bacterial growth
[28] = system: Staphylococcus aureus; assay: Bactericidal activity against Staphylococcus aureus ATCC 29213 incubated for 24 hrs by time-kill assay; format: functional, organism-based
Outline: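 Time-kill: S. aureus ATCC 29213 at ~10^6 CFU/mL in MHBII, exposed to 1× and 10× MIC, 37 °C with shaking for 24 h. Surviving CFU/mL plotted over time; mean of replicate experiments in duplicate.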

SMILES	MIC [1]	MIC [2]	MIC [4]	MIC [5]	MIC [6]	MIC [8]	MIC [9]	MIC [11]	MIC [12]	MIC [13]	MIC [14]	MIC [16]	MIC [18]	MIC [19]	MIC [20]	MIC [21]	MIC [22]	MIC [24]	MIC [25]	MIC [26]	further results
O=C1N/C(=N\c2nc3ccccc3o2)S/C1=C\c1cccc(O)c1	2 µg/mL (≈ 5.93 µM)	0.25 µg/mL (≈ 0.741 µM)	8 µg/mL (≈ 23.7 µM)	2 µg/mL (≈ 5.93 µM)	2 µg/mL (≈ 5.93 µM)	16 µg/mL (≈ 47.4 µM)	2 µg/mL (≈ 5.93 µM)	2 µg/mL (≈ 5.93 µM)	2 µg/mL (≈ 5.93 µM)	16 µg/mL (≈ 47.4 µM)	4 µg/mL (≈ 11.9 µM)	2 µg/mL (≈ 5.93 µM)	1 µg/mL (≈ 2.96 µM)	16 µg/mL (≈ 47.4 µM)	2 µg/mL (≈ 5.93 µM)	16 µg/mL (≈ 47.4 µM)	2 µg/mL (≈ 5.93 µM)	2 µg/mL (≈ 5.93 µM)	1 µg/mL (≈ 2.96 µM)	2 µg/mL (≈ 5.93 µM)	MIC [3]: > 64 µg/mL; CC50 at 72 h [7]: > 40 µg/mL; selectivity ratio [10]: > 20; MIC [15]: > 64 µg/mL; MIC [17]: > 64 µg/mL; MIC [23]: > 64 µg/mL; MIC [27]: 0.25 µg/mL (≈ 0.741 µM)
COc1cc(/C=C2\S/C(=N/c3nc4ccccc4o3)NC2=O)ccc1O	4 µg/mL (≈ 10.9 µM)	0.25 µg/mL (≈ 0.68 µM)	16 µg/mL (≈ 43.6 µM)	4 µg/mL (≈ 10.9 µM)	4 µg/mL (≈ 10.9 µM)	16 µg/mL (≈ 43.6 µM)	2 µg/mL (≈ 5.44 µM)	4 µg/mL (≈ 10.9 µM)	4 µg/mL (≈ 10.9 µM)	16 µg/mL (≈ 43.6 µM)	4 µg/mL (≈ 10.9 µM)	4 µg/mL (≈ 10.9 µM)	2 µg/mL (≈ 5.44 µM)	16 µg/mL (≈ 43.6 µM)	2 µg/mL (≈ 5.44 µM)	16 µg/mL (≈ 43.6 µM)	2 µg/mL (≈ 5.44 µM)	4 µg/mL (≈ 10.9 µM)	2 µg/mL (≈ 5.44 µM)	4 µg/mL (≈ 10.9 µM)	MIC [3]: > 64 µg/mL; CC50 at 72 h [7]: > 40 µg/mL; selectivity ratio [10]: > 20; MIC [15]: > 64 µg/mL; MIC [17]: > 64 µg/mL; MIC [23]: > 64 µg/mL; MIC [27]: 0.25 µg/mL (≈ 0.68 µM)
C[C@H]1COc2c(N3CCN(C)CC3)c(F)cc3c(=O)c(C(=O)O)cn1c23 [LEVOFLOXACIN ANHYDROUS]	> 64 µg/mL	64 µg/mL (≈ 177 µM)	0.25 µg/mL (≈ 0.692 µM)	0.125 µg/mL (≈ 0.346 µM)	32 µg/mL (≈ 88.6 µM)	0.25 µg/mL (≈ 0.692 µM)	16 µg/mL (≈ 44.3 µM)	0.25 µg/mL (≈ 0.692 µM)	16 µg/mL (≈ 44.3 µM)	0.25 µg/mL (≈ 0.692 µM)	> 64 µg/mL	32 µg/mL (≈ 88.6 µM)	8 µg/mL (≈ 22.1 µM)	0.25 µg/mL (≈ 0.692 µM)	0.125 µg/mL (≈ 0.346 µM)	0.25 µg/mL (≈ 0.692 µM)	32 µg/mL (≈ 88.6 µM)	8 µg/mL (≈ 22.1 µM)	0.25 µg/mL (≈ 0.692 µM)	64 µg/mL (≈ 177 µM)	CC50 at 72 h [7]: > 100 µg/mL; MIC [17]: 64 µg/mL (≈ 177 µM); MIC [27]: 64 µg/mL (≈ 177 µM)
C[C@@H](O)[C@H]1C(=O)N2C(C(=O)O)=C(S[C@@H]3CN[C@H](C(=O)N(C)C)C3)[C@H](C)[C@H]12 [MEROPENEM]	64 µg/mL (≈ 167 µM)			1 µg/mL (≈ 2.61 µM)	64 µg/mL (≈ 167 µM)		64 µg/mL (≈ 167 µM)	4 µg/mL (≈ 10.4 µM)	64 µg/mL (≈ 167 µM)			64 µg/mL (≈ 167 µM)	8 µg/mL (≈ 20.9 µM)		0.125 µg/mL (≈ 0.326 µM)		8 µg/mL (≈ 20.9 µM)	8 µg/mL (≈ 20.9 µM)	32 µg/mL (≈ 83.4 µM)	64 µg/mL (≈ 167 µM)	
O=C1N/C(=N\c2nc3ccccc3o2)S/C1=C\c1cc(Cl)ccc1O	1 µg/mL (≈ 2.69 µM)	0.125 µg/mL (≈ 0.336 µM)	2 µg/mL (≈ 5.38 µM)	1 µg/mL (≈ 2.69 µM)	1 µg/mL (≈ 2.69 µM)	4 µg/mL (≈ 10.8 µM)	0.5 µg/mL (≈ 1.34 µM)	0.5 µg/mL (≈ 1.34 µM)	1 µg/mL (≈ 2.69 µM)	4 µg/mL (≈ 10.8 µM)	1 µg/mL (≈ 2.69 µM)	1 µg/mL (≈ 2.69 µM)	0.5 µg/mL (≈ 1.34 µM)	4 µg/mL (≈ 10.8 µM)	1 µg/mL (≈ 2.69 µM)	4 µg/mL (≈ 10.8 µM)	0.5 µg/mL (≈ 1.34 µM)	1 µg/mL (≈ 2.69 µM)	0.5 µg/mL (≈ 1.34 µM)	1 µg/mL (≈ 2.69 µM)	MIC [3]: > 64 µg/mL; CC50 at 72 h [7]: > 20 µg/mL; selectivity ratio [10]: > 20; MIC [15]: > 64 µg/mL; MIC [17]: > 64 µg/mL; Activity [28]: Dose-Dependent Effect; MIC [23]: > 64 µg/mL; MIC [27]: 0.125 µg/mL (≈ 0.336 µM)
CN(C)c1ccc(O)c2c1C[C@H]1C[C@H]3[C@H](N(C)C)C(O)=C(C(N)=O)C(=O)[C@@]3(O)C(O)=C1C2=O [MINOCYCLINE]		8 µg/mL (≈ 17.5 µM)	8 µg/mL (≈ 17.5 µM)			0.5 µg/mL (≈ 1.09 µM)				0.5 µg/mL (≈ 1.09 µM)	8 µg/mL (≈ 17.5 µM)			0.5 µg/mL (≈ 1.09 µM)		0.5 µg/mL (≈ 1.09 µM)					MIC [27]: 8 µg/mL (≈ 17.5 µM)
O=C1N/C(=N\c2nc3ccccc3o2)S/C1=C\c1ccc(O)cc1	2 µg/mL (≈ 5.93 µM)	0.25 µg/mL (≈ 0.741 µM)	8 µg/mL (≈ 23.7 µM)	2 µg/mL (≈ 5.93 µM)	2 µg/mL (≈ 5.93 µM)	16 µg/mL (≈ 47.4 µM)	2 µg/mL (≈ 5.93 µM)	2 µg/mL (≈ 5.93 µM)	2 µg/mL (≈ 5.93 µM)	16 µg/mL (≈ 47.4 µM)	4 µg/mL (≈ 11.9 µM)	2 µg/mL (≈ 5.93 µM)	1 µg/mL (≈ 2.96 µM)	16 µg/mL (≈ 47.4 µM)	2 µg/mL (≈ 5.93 µM)	16 µg/mL (≈ 47.4 µM)	2 µg/mL (≈ 5.93 µM)	2 µg/mL (≈ 5.93 µM)	1 µg/mL (≈ 2.96 µM)	2 µg/mL (≈ 5.93 µM)	MIC [3]: > 64 µg/mL; CC50 at 72 h [7]: > 40 µg/mL; selectivity ratio [10]: > 20; MIC [15]: > 64 µg/mL; MIC [17]: > 64 µg/mL; MIC [23]: > 64 µg/mL; MIC [27]: 0.25 µg/mL (≈ 0.741 µM)
